Data on 3 molecules can be found in ChEMBL document CHEMBL3596154, “Discovery of biaryl carboxylamides as potent RORγ inverse agonists” (Bioorg Med Chem Lett, 2015).

pEC50, pIC50: −log10 of the molar value.

The nature of series [1]: AUC (infinity) in rat at 2 mg/kg, iv. Type of series: ADME, organism-based. More on the design: dose 2 mg/kg, time infinity, route intravenous. Conditions: in vivo. The gist of the method: (§1)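 Rat PK; iv dosing at 2.0 mg/Kg in SPEW vehicle, oral dosing at 10 mg/Kg in 0.1% CMC-0.2%Tween; AUCinf reported in ng*hr/mL.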
Series [2] can be described thus: Apparent permeability from apical to basolateral side in human Caco2 cells. It is filed as ADME, cell-based. Particulars: Caco-2. A general note: Passage across Caco-2 layers is used to estimate intestinal permeability.
Series [3] in a line: Apparent permeability from basolateral to apical side in human Caco2 cells. Particulars: Caco-2. Type of series: ADME, cell-based.
Series [4] in a line: Inhibition of CYP450 (unknown origin). Type of series: ADME. Particulars: human.
Series [5] in a line: Oral bioavailability in rat at 10 mg/kg. It is filed as ADME, organism-based. Conditions: in vivo.
In the next series the test system is Rattus norvegicus. Kind of series: Clearance in rat at 2 mg/kg, iv relative to hepatic blood flow. Type of series: ADME, organism-based, Liver. Particulars: in vivo. The gist of the method: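 Rats given 2.0 mg/kg iv in SPEW vehicle. Clearance is expressed as % of hepatic blood flow (%Qh).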
A short description of series [6]: Cmax in rat at 2 mg/kg, iv. It is filed as ADME, organism-based. On the set-up: dose 2 mg/kg, route intravenous. Particulars: in vivo. The gist of the method:
(§2)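 Rats dosed at 2.0 mg/kg intravenously in SPEW vehicle. Plasma exposure profiled for T1/2 and Cmax.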

Series [7] can be described thus: Half life in rat at 2 mg/kg, iv. It is filed as ADME, organism-based. Conditions: in vivo. The gist of the method:
as §2

A short description of series [8]: Clearance in human hepatocytes relative to hepatic blood flow. Particulars: read-out: CLH. Type of series: ADME, cell-based, Liver, Hepatocyte.
Series [9] concerns the target T1, Nuclear receptor ROR-gamma (Homo sapiens, UniProt P51449).
T1 sequence (P51449 whole entry): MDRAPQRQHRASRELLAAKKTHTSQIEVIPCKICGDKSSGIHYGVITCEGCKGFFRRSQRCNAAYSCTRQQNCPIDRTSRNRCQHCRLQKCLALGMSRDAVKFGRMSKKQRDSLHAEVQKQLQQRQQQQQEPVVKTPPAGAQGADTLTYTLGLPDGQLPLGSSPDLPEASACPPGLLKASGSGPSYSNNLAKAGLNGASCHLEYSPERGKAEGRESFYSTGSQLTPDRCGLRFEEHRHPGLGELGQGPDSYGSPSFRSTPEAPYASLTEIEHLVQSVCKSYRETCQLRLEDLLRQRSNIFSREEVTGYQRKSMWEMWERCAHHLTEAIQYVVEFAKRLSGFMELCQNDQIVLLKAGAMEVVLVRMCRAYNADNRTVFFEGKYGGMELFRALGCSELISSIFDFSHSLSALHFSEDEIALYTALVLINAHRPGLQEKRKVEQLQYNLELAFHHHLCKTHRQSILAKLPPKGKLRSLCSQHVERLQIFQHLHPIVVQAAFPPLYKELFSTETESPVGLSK
Kind of series: Inverse agonist activity at human recombinant GST-tagged RORgammat ligand binding domain assessed as effect on receptor-biotin tagged TRAP220 co-activator peptide interaction using 10 nM GST-RORgamma LBD by FRET-based assay. The gist of the method:
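Recombinant human GST-RORγ LBD (10 nM) with 40 nM biotin-TRAP220 co-activator peptide, 50 nM SAAPC, 1.5 nM Eu-anti-GST IgG. Buffer: 20 mM Tris-HCl pH 7.0, 60 mM NaCl, 5 mM MgCl2, 1 mM DTT, 0.1% BSA, 1.0% DMSO. FRET read on plate reader. IC50 is the mean of at least two runs.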

Series [10] can be described thus: Clearance in rat hepatocytes relative to hepatic blood flow. Type of series: ADME, cell-based, Liver, Hepatocyte. Particulars: read-out: CLH.
Series [11] can be described thus: Cmax in rat at 10 mg/kg, po. More on the design: dose 10 mg/kg, route oral. It is filed as ADME, organism-based. Conditions: in vivo.
For series [12], the target named is T1, Nuclear receptor ROR-gamma. Kind of series: Inverse agonist activity at Gal4 DNA binding domain-tagged human RORgammat expressed in HEK293T cells assessed as effect on receptor-mediated transcriptional activity by luciferase reporter gene assay. Type of series: functional, cell-based, HEK-293T. In short, it runs like this:
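293T cells transfected with a Gal4:RORγ luciferase reporter. Cells seeded day 1 and transfected day 2; compound added in assay medium after transfection. Day 3: cells lysed and luminescence read by dual-flash. Dose-response EC50 is the mean of at least two runs.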
A general note: In a reporter assay the amount or activity of a reporter protein is the signal.

The nature of series [13]: AUC (infinity) in rat at 10 mg/kg, po. Type of series: ADME, organism-based. More on the design: dose 10 mg/kg, route oral, time infinity. Particulars: in vivo. The gist of the method:
as §1

For series [14], the target named is T2, Nuclear receptor ROR-beta (Homo sapiens, UniProt Q92753).
T2 sequence (Q92753 whole entry): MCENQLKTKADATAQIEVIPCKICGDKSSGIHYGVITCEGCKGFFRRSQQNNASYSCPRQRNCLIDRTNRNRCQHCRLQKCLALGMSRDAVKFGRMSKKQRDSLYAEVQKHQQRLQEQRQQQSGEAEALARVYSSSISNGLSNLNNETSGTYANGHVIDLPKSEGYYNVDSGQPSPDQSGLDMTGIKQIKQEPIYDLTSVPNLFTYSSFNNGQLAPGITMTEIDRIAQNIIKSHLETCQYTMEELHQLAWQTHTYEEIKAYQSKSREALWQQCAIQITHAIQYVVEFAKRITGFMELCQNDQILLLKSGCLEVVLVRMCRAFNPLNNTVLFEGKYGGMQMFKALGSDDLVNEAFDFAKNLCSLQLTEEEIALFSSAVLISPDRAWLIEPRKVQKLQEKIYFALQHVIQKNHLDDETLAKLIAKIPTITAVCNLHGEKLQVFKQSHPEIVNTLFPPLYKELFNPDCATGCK
Kind of series: Inverse agonist activity at Gal4 DNA binding domain-tagged human RORbeta expressed in HEK293T cells assessed as effect on receptor-mediated transcriptional activity by luciferase reporter gene assay. It is filed as cell-based, HEK-293T. The gist of the method: (§3)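 Gal4 reporter assay in 293T cells with the same format as the RORγ Gal4 assay, using Gal4DBD:RORαLBD or Gal4DBD:RORβLBD constructs. Transfection, then compound treatment, then lysis and dual-flash luciferase luminescence. Activity measured in dose-response.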

For series [15], the target named is T3, Nuclear receptor subfamily 1 group I member 2 (Homo sapiens, UniProt O75469).
T3 sequence (O75469 whole entry): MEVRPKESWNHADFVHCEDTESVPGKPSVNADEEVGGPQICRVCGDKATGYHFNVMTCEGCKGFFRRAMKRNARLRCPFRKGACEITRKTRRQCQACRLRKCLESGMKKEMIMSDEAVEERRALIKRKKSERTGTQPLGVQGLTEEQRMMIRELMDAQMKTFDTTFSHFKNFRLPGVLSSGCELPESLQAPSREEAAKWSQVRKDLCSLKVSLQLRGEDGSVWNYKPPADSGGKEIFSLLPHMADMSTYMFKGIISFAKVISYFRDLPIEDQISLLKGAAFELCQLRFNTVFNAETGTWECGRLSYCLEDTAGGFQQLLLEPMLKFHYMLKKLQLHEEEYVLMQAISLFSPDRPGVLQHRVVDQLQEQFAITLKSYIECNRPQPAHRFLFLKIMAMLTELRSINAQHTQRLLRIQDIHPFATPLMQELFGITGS
Kind of series: Antagonist activity at Gal4 DNA binding domain-tagged human PXR ligand binding domain expressed in HEK293 cells assessed as inhibition of receptor-mediated transcriptional activity by luciferase reporter gene assay. Type of series: cell-based. In short, it runs like this:
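Screened by ChemPartner in HEK293 cells transiently co-transfected with a Gal4DBD-human NR LBD construct and a UAS-Luc reporter. Run in antagonist mode, read as % inhibition at a single concentration. Commercial reference compounds were run alongside in the same assay.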

Series [16] addresses T3, Nuclear receptor subfamily 1 group I member 2. Nature of the series: Agonist activity at Gal4 DNA binding domain-tagged human PXR ligand binding domain expressed in HEK293 cells assessed as activation of receptor-mediated transcriptional activity by luciferase reporter gene assay. Type of series: cell-based. In short, it runs like this: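 Screened by ChemPartner as a cell-based transient co-transfection reporter assay in HEK293 cells, using a Gal4DBD-human NR LBD construct with UAS-Luc. Run in agonist mode, read as % activation at a single concentration. Commercial reference compounds were profiled in the same assay for validation.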

The target in series [17] is T4, Nuclear receptor ROR-alpha (Homo sapiens, UniProt P35398).
T4 sequence (P35398 whole entry): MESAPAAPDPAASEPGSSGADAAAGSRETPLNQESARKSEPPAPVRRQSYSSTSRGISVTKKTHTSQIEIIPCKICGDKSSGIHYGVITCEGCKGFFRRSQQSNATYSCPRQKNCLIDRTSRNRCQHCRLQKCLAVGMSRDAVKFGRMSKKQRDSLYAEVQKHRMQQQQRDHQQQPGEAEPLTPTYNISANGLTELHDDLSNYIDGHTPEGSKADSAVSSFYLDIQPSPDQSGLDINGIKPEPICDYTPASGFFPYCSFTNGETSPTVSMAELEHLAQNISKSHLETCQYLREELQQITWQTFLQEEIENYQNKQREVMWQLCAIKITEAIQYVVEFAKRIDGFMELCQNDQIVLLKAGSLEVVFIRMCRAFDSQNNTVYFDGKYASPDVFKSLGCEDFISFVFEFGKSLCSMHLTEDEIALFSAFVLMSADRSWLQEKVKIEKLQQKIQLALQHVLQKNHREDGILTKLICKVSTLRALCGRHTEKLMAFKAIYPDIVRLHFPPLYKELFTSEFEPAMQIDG
Kind of series: Inverse agonist activity at Gal4 DNA binding domain-tagged human RORalpha expressed in HEK293T cells assessed as effect on receptor-mediated transcriptional activity by luciferase reporter gene assay. Type of series: cell-based, HEK-293T. The gist of the method:
as §3

Regarding `CN(C(=O)c1c(F)cccc1Cl)c1ccc(-c2cc(C(N)=O)ccc2Cl)cc1OCC(F)(F)F`, the AUC(0-inf) (commonly total exposure, with the tail of the curve extrapolated) in series [1] was 1.13 µg·h/mL; in series [13] it was 1.55 µg·h/mL. The Papp A→B – broadly, how fast a substance crosses the layer from the apical side – in [2] amounted to 322 nm/s. The Papp B→A (as a rule, the apparent permeability from the basolateral to the apical side of a cell layer) in [3] was found to be 353 nm/s. Moreover, in [4], the “inhibition (INH)” value is “Not Active”. In series [5], the bioavailability – broadly, dose-corrected exposure relative to a reference, in per cent – was 28%. Besides, in the series with Rattus norvegicus, the CLH amounted to 54%. Besides, the Cmax (as a rule, the peak of the concentration-time curve) is 2.35 µg/mL in [6] and 1.01 µg/mL in [11]. Moreover, in series [7], the half-life (in general, the time needed for the level to fall by half in the phase considered) is 1.3 h. Besides, the hepatic extraction ratio in series [8] turned out to be 0.88; in series [10], 0.83. Moreover, the pIC50 (usually the negative decadic logarithm of the IC50, by convention in mol/L) in [9] was 7.96. Further, in series [12], the pEC50 – broadly, the negative decadic logarithm of the EC50, by convention in mol/L – was 7.03.

For `[2H]C([2H])([2H])N(C(=O)c1c(F)cccc1Cl)c1ccc(-c2cc(C(N)=O)ccc2Cl)cc1OCC(F)(F)F`, the area under the curve AUC(0-inf) in series [1] was 1.54 µg·h/mL; in series [13], 3.13 µg·h/mL. Further, the pEC50 in series [14] was 5.71; in [17] it was 5.08. In addition, the bioavailability in series [5] was found to be 41%. Moreover, the CLH in the series on Rattus norvegicus turned out to be 40%. For the same molecule, the Cmax is 2.73 µg/mL in [6] and 1.21 µg/mL in series [11]. The half-life in series [7] is 9.6 h. Also, the hepatic extraction ratio stood at 0.51 in series [8] and 0.65 in [10]. Also, in series [15], the “inhibition (INH)” value is listed as less than 50%. The Activity in series [16] is given as less than 50%.

`CN(C(=O)c1c(F)cccc1Cl)c1ncc(-c2cc(C(N)=O)ccc2Cl)cc1OCC(F)(F)F`: the Papp A→B in [2] turned out to be 359 nm/s. The basolateral-to-apical permeability (Papp B→A) in [3] is 545 nm/s. The “inhibition (INH)” value in series [4] is recorded as “Not Active”. Also, the pIC50 in series [9] is 7.70. In addition, in series [12], the pEC50 is 6.61.
